From ChEMBL document CHEMBL1133045, “Enhancing the aqueous solubility of d4T-based phosphoramidate prodrugs” (Bioorg Med Chem Lett, 2000)
pEC50: −log10 of the molar value.

Tested on: not listed separately
Assay: Partition coefficient (logP)
Type: physicochemical
Conditions: octanol/water
Summary of the method: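 LogP measured as the 1-octanol/water partition coefficient.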

Compound | logP
COC(=O)C(C)NP(=O)(OC[C@@H]1C=C[C@H](n2cc(C)c(=O)[nH]c2=O)O1)Oc1ccccc1 (stereo partly specified) | 1.04
COC(=O)C(N)Cc1ccc(OP(=O)(NC(C)C(=O)OC)OCC2C=CC(n3cc(C)c(=O)[nH]c3=O)O2)cc1 (stereo unspecified) | 0.09
COC(=O)C(C)NP(=O)(OCC1C=CC(n2cc(C)c(=O)[nH]c2=O)O1)Oc1ccc(CC(NC(=O)OC(C)(C)C)C(=O)OC)cc1 (stereo unspecified) | 1.07
COCCOc1ccc(OP(=O)(NC(C)C(=O)OC)OCC2C=CC(n3cc(C)c(=O)[nH]c3=O)O2)cc1 (stereo unspecified) | 0.86
COCCOCCOc1ccc(OP(=O)(NC(C)C(=O)OC)OCC2C=CC(n3cc(C)c(=O)[nH]c3=O)O2)cc1 (stereo unspecified) | 0.86
CCOCCOc1ccc(OP(=O)(NC(C)C(=O)OC)OCC2C=CC(n3cc(C)c(=O)[nH]c3=O)O2)cc1 (stereo unspecified) | 1.1
COC(=O)C(C)NP(=O)(OC[C@@H]1C=C[C@H](n2cc(C)c(=O)[nH]c2=O)O1)Oc1ccc(OC)cc1 (stereo partly specified) | 1.09
COCCOCCOCCOc1ccc(OP(=O)(NC(C)C(=O)OC)OCC2C=CC(n3cc(C)c(=O)[nH]c3=O)O2)cc1 (stereo unspecified) | 0.86

Tested on: CCRF-CEM
Assay: Compound was evaluated for the cytotoxicity against CEM cell proliferation by 50%
Type: functional
Conditions: Homo sapiens

Compound | CC50 [nM]
COC(=O)C(C)NP(=O)(OC[C@@H]1C=C[C@H](n2cc(C)c(=O)[nH]c2=O)O1)Oc1ccccc1 (stereo partly specified) | 33000
COC(=O)C(C)NP(=O)(OCC1C=CC(n2cc(C)c(=O)[nH]c2=O)O1)Oc1ccc(CC(NC(=O)OC(C)(C)C)C(=O)OC)cc1 (stereo unspecified) | 217000
COCCOc1ccc(OP(=O)(NC(C)C(=O)OC)OCC2C=CC(n3cc(C)c(=O)[nH]c3=O)O2)cc1 (stereo unspecified) | 35000
COCCOCCOc1ccc(OP(=O)(NC(C)C(=O)OC)OCC2C=CC(n3cc(C)c(=O)[nH]c3=O)O2)cc1 (stereo unspecified) | 47000
CCOCCOc1ccc(OP(=O)(NC(C)C(=O)OC)OCC2C=CC(n3cc(C)c(=O)[nH]c3=O)O2)cc1 (stereo unspecified) | 64000
COC(=O)C(C)NP(=O)(OC[C@@H]1C=C[C@H](n2cc(C)c(=O)[nH]c2=O)O1)Oc1ccc(OC)cc1 (stereo partly specified) | > 100000
COCCOCCOCCOc1ccc(OP(=O)(NC(C)C(=O)OC)OCC2C=CC(n3cc(C)c(=O)[nH]c3=O)O2)cc1 (stereo unspecified) | 114000

Tested on: CCRF-CEM
Assay: Concentration required to protect CEM/TK- cells against cytopathicity of HIV-2 by 50%
Type: functional, cell-based
Conditions: Homo sapiens

Compound | pEC50
COC(=O)C(N)Cc1ccc(OP(=O)(NC(C)C(=O)OC)OCC2C=CC(n3cc(C)c(=O)[nH]c3=O)O2)cc1 (stereo unspecified) | 5.30
COC(=O)C(C)NP(=O)(OCC1C=CC(n2cc(C)c(=O)[nH]c2=O)O1)Oc1ccc(CC(NC(=O)OC(C)(C)C)C(=O)OC)cc1 (stereo unspecified) | 6.10
COCCOc1ccc(OP(=O)(NC(C)C(=O)OC)OCC2C=CC(n3cc(C)c(=O)[nH]c3=O)O2)cc1 (stereo unspecified) | 6.47
COCCOCCOc1ccc(OP(=O)(NC(C)C(=O)OC)OCC2C=CC(n3cc(C)c(=O)[nH]c3=O)O2)cc1 (stereo unspecified) | 5.92
CCOCCOc1ccc(OP(=O)(NC(C)C(=O)OC)OCC2C=CC(n3cc(C)c(=O)[nH]c3=O)O2)cc1 (stereo unspecified) | 6.40
COC(=O)C(C)NP(=O)(OC[C@@H]1C=C[C@H](n2cc(C)c(=O)[nH]c2=O)O1)Oc1ccc(OC)cc1 (stereo partly specified) | 7.33
COCCOCCOCCOc1ccc(OP(=O)(NC(C)C(=O)OC)OCC2C=CC(n3cc(C)c(=O)[nH]c3=O)O2)cc1 (stereo unspecified) | 5.87

Tested on: CCRF-CEM
Assay: Concentration required to protect CEM cells against cytopathicity of HIV-1 by 50%
Type: functional, cell-based
Conditions: Homo sapiens

Compound | pEC50
COC(=O)C(N)Cc1ccc(OP(=O)(NC(C)C(=O)OC)OCC2C=CC(n3cc(C)c(=O)[nH]c3=O)O2)cc1 (stereo unspecified) | 5.40
COC(=O)C(C)NP(=O)(OCC1C=CC(n2cc(C)c(=O)[nH]c2=O)O1)Oc1ccc(CC(NC(=O)OC(C)(C)C)C(=O)OC)cc1 (stereo unspecified) | 6.19
COCCOc1ccc(OP(=O)(NC(C)C(=O)OC)OCC2C=CC(n3cc(C)c(=O)[nH]c3=O)O2)cc1 (stereo unspecified) | 7.05
COCCOCCOc1ccc(OP(=O)(NC(C)C(=O)OC)OCC2C=CC(n3cc(C)c(=O)[nH]c3=O)O2)cc1 (stereo unspecified) | 6.26
CCOCCOc1ccc(OP(=O)(NC(C)C(=O)OC)OCC2C=CC(n3cc(C)c(=O)[nH]c3=O)O2)cc1 (stereo unspecified) | 6.70
COC(=O)C(C)NP(=O)(OC[C@@H]1C=C[C@H](n2cc(C)c(=O)[nH]c2=O)O1)Oc1ccc(OC)cc1 (stereo partly specified) | 7.24
COCCOCCOCCOc1ccc(OP(=O)(NC(C)C(=O)OC)OCC2C=CC(n3cc(C)c(=O)[nH]c3=O)O2)cc1 (stereo unspecified) | 6.12

Tested on: CCRF-CEM
Assay: Concentration required to protect CEM cells against cytopathicity of HIV-2 by 50%
Type: functional, cell-based
Conditions: Homo sapiens

Compound | pEC50
COC(=O)C(N)Cc1ccc(OP(=O)(NC(C)C(=O)OC)OCC2C=CC(n3cc(C)c(=O)[nH]c3=O)O2)cc1 (stereo unspecified) | 5.00
COC(=O)C(C)NP(=O)(OCC1C=CC(n2cc(C)c(=O)[nH]c2=O)O1)Oc1ccc(CC(NC(=O)OC(C)(C)C)C(=O)OC)cc1 (stereo unspecified) | 6.15
COCCOc1ccc(OP(=O)(NC(C)C(=O)OC)OCC2C=CC(n3cc(C)c(=O)[nH]c3=O)O2)cc1 (stereo unspecified) | 6.22
COCCOCCOc1ccc(OP(=O)(NC(C)C(=O)OC)OCC2C=CC(n3cc(C)c(=O)[nH]c3=O)O2)cc1 (stereo unspecified) | 6.00
CCOCCOc1ccc(OP(=O)(NC(C)C(=O)OC)OCC2C=CC(n3cc(C)c(=O)[nH]c3=O)O2)cc1 (stereo unspecified) | 6.60
COC(=O)C(C)NP(=O)(OC[C@@H]1C=C[C@H](n2cc(C)c(=O)[nH]c2=O)O1)Oc1ccc(OC)cc1 (stereo partly specified) | 7.28
COCCOCCOCCOc1ccc(OP(=O)(NC(C)C(=O)OC)OCC2C=CC(n3cc(C)c(=O)[nH]c3=O)O2)cc1 (stereo unspecified) | 5.89
